Measured values reported in ChEMBL document CHEMBL5036358, “The Flavonoid Baicalein Negatively Regulates Progesterone Target Genes in the Uterus in Vivo” (J Nat Prod, 2022).
The source made the active and inactive calls. The rule behind the calls is not given here.

Experiments:
[1] = Antiproliferative activity against CD-1 mouse uterine epithelial cell at 1 mg/kg, ip for 7 days by immunohistochemistry method; format: functional; details: time 7 day
Procedure, shortened: (§1)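 Ovariectomized CD-1 mice, 5 per group, dosed IP daily for 7 days: 10% DMSO vehicle, progesterone 1 mg/kg, baicalein 25 mg/kg, P4 1 mg/kg + baicalein 25 mg/kg, or P4 1 mg/kg + RU486 10 mg/kg. One uterine horn formalin-fixed, paraffin-embedded, cut at 5 μm. IHC: citrate antigen retrieval at 100 °C, primary antibody overnight at 4 °C, ABC/DAB, hematoxylin counterstain. For PCNA, the percentage of proliferating luminal epithelial cells was counted.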

Mus musculus [2] = assay: Inhibition of ZBTB16 expression in CD-1 mouse uterus at 1 mg/kg, ip for 7 days by Immunohistochemical staining method; format: functional, organism-based; details: time 7.0 day; procedure, shortened: as §1
Mus musculus [3] = assay: Effect on PR protein level in CD-1 mouse uterus at 1 mg/kg, ip for 7 days by immunohistochemical; format: functional, organism-based; details: time 7.0 day; procedure, shortened: as §1
Mus musculus [4] = assay: Effect on GR expression in CD-1 mouse uterine stromal at 1 mg/kg, ip for 7 days by immunohistochemical staining analysis; format: functional, organism-based; details: Stroma, time 7.0 day; procedure, shortened: as §1
[5] = Toxicity in CD-1 mouse assessed as effect on body weight at 25 mg/kg, ip for 7 days (Rvb= 30g); format: organism-based; details: in vivo, 168 h, time 7 day
[6] = Toxicity in CD-1 mouse assessed as effect on uterus weight at 25 mg/kg,ip for 7 days (Rvb= 0.033g); format: organism-based; details: in vivo, 168 h, time 7 day
[7] = Toxicity in CD-1 mouse assessed as effect on MG weight at 25 mg/kg, ip for 7 days (Rvb= 0.22g); format: organism-based; details: in vivo, 168 h, time 7 day
[8] = Toxicity in CD-1 mouse assessed as effect on liver weight at 25 mg/kg, ip for 7 days (Rvb= 1.3 g); format: organism-based; details: in vivo, 168 h, time 7 day
[9] = Toxicity in CD-1 mouse assessed as effect on glucose level at 25 mg/kg, ip for 7 days (Rvb=231.6 mg/dL); format: organism-based; details: in vivo, 168 h, time 7 day
Mus musculus [10] = assay: Upregulation of P4 induced HAND2 expression in CD-1 mouse uterus at 10 mg/kg, ip for 7 days by immunohistochemical staining method; format: functional, organism-based; details: time 7.0 day
Mus musculus [11] = assay: Effect on P4 induced PR protein level in CD-1 mouse uterus at 10 mg/kg, ip for 7 days by immunohistochemical staining method; format: functional, organism-based; details: time 7.0 day
Mus musculus [12] = assay: Effect on P4 induced GR expression in CD-1 mouse uterine stroma at 10 mg/kg, ip for 7 days by immunohistochemical analysis; format: functional, organism-based; details: time 7.0 day
Procedure, shortened: (§2)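 Ovariectomized CD-1 mice (n=5/group) were dosed ip for 7 days with 10% DMSO, 1 mg/kg P4, 25 mg/kg compound, 1 mg/kg P4 plus 25 mg/kg compound, or 1 mg/kg P4 plus 10 mg/kg RU486. Uterine sections (5 μm) were processed with citrate retrieval and overnight 4 °C primary antibodies: GR 1:100; PR, HAND2 and ZBTB16 1:200. Staining used biotinylated secondary, ABC and DAB, and was assessed qualitatively.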

Mus musculus [13] = assay: Effect on P4 induced GR expression in CD-1 mouse uterine luminal epithelium at 10 mg/kg, ip for 7 days by immunohistochemical analysis; format: functional, organism-based; details: Uterine lumen, time 7.0 day; procedure, shortened: as §2
[14] = Toxicity in P4 induced CD-1 mouse assessed as effect on body weight at 10 mg/kg, ip for 7 days (Rvb= 30g); format: organism-based; details: in vivo, 168 h, time 7 day
[15] = Toxicity in P4 induced CD-1 mouse assessed as effect on uterus weight at 10 mg/kg,ip for 7 days (Rvb= 0.033g); format: organism-based; details: in vivo, 168 h, time 7 day
[16] = Toxicity in P4 induced CD-1 mouse assessed as effect on MG weight at 10 mg/kg, ip for 7 days (Rvb= 0.22g); format: organism-based; details: in vivo, 168 h, time 7 day
[17] = Toxicity in P4 induced CD-1 mouse assessed as effect on liver weight at 10 mg/kg, ip for 7 days (Rvb= 1.3 g); format: organism-based; details: in vivo, 168 h, time 7 day
[18] = Toxicity in P4 induced CD-1 mouse assessed as effect on glucose level at 10 mg/kg, ip for 7 days (Rvb=231.6 mg/dL); format: organism-based; details: in vivo, 168 h, time 7 day

For `CC(=O)[C@H]1CC[C@H]2[C@@H]3CCC4=CC(=O)CC[C@]4(C)[C@H]3CC[C@]12C` [PROGESTERONE], the Activity [1] was 7%, the inhibition (Mus musculus [2]) was “inactive” and the Activity (Mus musculus [3]) was “inactive”. The Activity (Mus musculus [4]) was “Active”, the Activity [5] was 30 g and the Activity [6] was 0.021 g. The Activity [7] was 0.24 g, the Activity [8] was 1.4 g and the Activity [9] was 209.4 mg/dL.
With `CC#C[C@]1(O)CC[C@H]2[C@@H]3CCC4=CC(=O)CCC4=C3[C@@H](c3ccc(N(C)C)cc3)C[C@@]21C` [MIFEPRISTONE] the Activity (Mus musculus [10]) was “inactive”, the Activity (Mus musculus [11]) was “inactive” and the Activity (Mus musculus [12]) was “Active”. For the same compound, the Activity (Mus musculus [13]) was “Active”, the Activity [14] was 29 g and the Activity [15] was 0.021 g. It also gave an Activity [16] of 0.17 g, an Activity [17] of 1.2 g and an Activity [18] of 198.2 mg/dL.
